The source of these data is ChEMBL document CHEMBL1157779, “Merging the structural motifs of functionalized amino acids and alpha-aminoamides: compounds with significant anticonvulsant activities” (J Med Chem, 2010).

A word on the ED50: it is the dose that gives a 50% effect, or the effect in half of the subjects. As usually defined, the TD50 is the dose at which the toxic effect under study appears in half of the subjects. Low values mean greater toxicity, high ones lower toxicity.

In series [1] the test system is Mus musculus. Nature of the series: Anticonvulsant activity in ip dosed albino mouse assessed as inhibition of maximal electroshock-induced seizures after […]. The class given is functional. On the technique in general: In the maximal electroshock model the usual endpoint is tonic extension of the hind limbs.
Series [2] relates to Mus musculus. Nature of the series: Anticonvulsant activity in albino mouse assessed as protection against subcutaneous metrazole-induced seizures up to 300 mg/kg, ip after 0.5 hrs. Format: functional, organism-based. Further details: dose 300 mg/kg. In a few lines: (§1)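 Male albino Carworth Farms No. 1 mice dosed ip under NIH Anticonvulsant Screening Program; subcutaneous Metrazol seizure challenge at 0.5 and 4 h after doses up to 300 mg/kg.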

Series [3] deals with Mus musculus. Nature of the series: Anticonvulsant activity in albino mouse assessed as protection against subcutaneous metrazole-induced seizures up to 300 mg/kg, ip after 4 hrs. Further details: dose 300 mg/kg. The class given is functional, organism-based. In a few lines: as §1
Series [4] in a line: (§2) Behavioral toxicity in po dosed Sprague-Dawley albino rat. As to conditions: Sprague-Dawley, in vivo. Format: organism-based.
For series [5], the system named is Mus musculus. Nature of the series: Antiinflammatory activity in albino mouse assessed as reduction in formalin-induced late inflammation at 16 mg/kg, ip. Further details: dose 16 mg/kg. The class given is functional, organism-based.
The species named for series [6] is Mus musculus. Nature of the series: Protective index, ratio of TD50 for albino mouse to anticonvulsant ED50 for albino mouse. Format: functional.
The nature of series [7]: Behavioral toxicity in po dosed Sprague-Dawley albino rat after 0.25 to 4 hrs. The class given is organism-based. The note with it: in vivo. In a few lines:
(§3)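 Oral dosing in male albino Sprague-Dawley rats with behavioral toxicity observation at set times after dosing, doses up to 500 mg/kg.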

Series [8] deals with Mus musculus. Nature of the series: Anticonvulsant activity in ip dosed albino mouse assessed as protection against 6 Hz electric shock-induced seizures after 0.5 hrs. The class given is functional. In a few lines:
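Psychomotor 6 Hz (32 mA) seizure model in male albino Carworth Farms No. 1 mice given compound ip; ED50 in mg/kg.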

Series [9] relates to Rattus norvegicus. The series is described as follows: Anticonvulsant activity in po dosed Sprague-Dawley albino rat assessed as inhibition of maximal electroshock-induced seizures after 0.25 to 2 hrs. The class given is functional. In outline: (§4)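 Male albino Sprague-Dawley rats dosed orally; maximal electroshock seizures, protection scored as blockade of hind limb extension, tested at set times after dosing; ED50 in mg/kg from quantitative evaluation for active compounds.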

The test system of series [10] is Mus musculus. Nature of the series: Anticonvulsant activity in ip dosed albino mouse assessed as inhibition of maximal electroshock-induced seizures after 4 hrs. The class given is functional. In a few lines: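 Male albino Carworth Farms No. 1 mice given compound ip; maximal electroshock applied and protection scored as blockade of hind limb extension; identification screening, then ED50 (mg/kg) from quantitative testing for active compounds.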

Series [11] concerns Mus musculus. The series is described as follows: (§5) Toxicity in ip dosed albino mouse after 0.5 hrs by rotarod test. Format: organism-based. The note with it: in vivo, 0.5 h. On the technique in general: In the rotarod test animals must keep their balance on a rotating rod.
A short description of series [12]: Toxicity in ip dosed albino mouse after 4 hrs by rotarod test. The class given is organism-based. The note with it: in vivo. In a few lines:
(§6)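 Male albino Carworth Farms No. 1 mice dosed ip; neurological impairment by rotorod test at set times; TD50 (mg/kg) determined for compounds active in MES.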

A short description of series [13]: Toxicity in ip dosed albino mouse after […] by rotarod test. As to conditions: in vivo. The class given is organism-based.
Series [14] concerns Rattus norvegicus. Nature of the series: Anticonvulsant activity in po dosed Sprague-Dawley albino rat assessed as inhibition of maximal electroshock-induced seizures after 2 hrs. Format: functional.
Series [15] is filed under the species Rattus norvegicus. The series is described as follows: Protective index, ratio of TD50 for Sprague-Dawley albino rat to anticonvulsant ED50 for Sprague-Dawley albino rat. The class given is functional. In a few lines: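 Rat, oral: behavioral-toxicity TD50 divided by MES ED50, both in mg/kg.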
Series [16] deals with Mus musculus. Nature of the series: Anticonvulsant activity in ip dosed albino mouse assessed as inhibition of maximal electroshock-induced seizures after 0.5 hrs. The class given is functional.
Series [17] has as its system Rattus norvegicus. The series is described as follows: Anticonvulsant activity in po dosed Sprague-Dawley albino rat assessed as inhibition of maximal electroshock-induced seizures after 4 hrs. The class given is functional. In outline: as §4
For series [18], the system named is Rattus norvegicus. The series is described as follows: Anticonvulsant activity in po dosed Sprague-Dawley albino rat assessed as inhibition of maximal electroshock-induced seizures. The class given is functional. In a few lines:
as §4

The subject of series [19] is Rattus norvegicus. The series is described as follows: Behavioral toxicity in po dosed Sprague-Dawley albino rat after 4 hrs. Format: organism-based. The note with it: in vivo, 4 h. In outline:
as §3

The nature of series [20]: (§7) Behavioral toxicity in po dosed Sprague-Dawley albino rat after 1 hr. As to conditions: Sprague-Dawley, in vivo. The class given is organism-based. In a few lines: as §3
Series [21] in a line: as §5. The class given is organism-based. As to conditions: albino, in vivo.
Series [22] has as its system Mus musculus. Nature of the series: Anticonvulsant activity in ip dosed albino mouse assessed as inhibition of maximal electroshock-induced seizures. The class given is functional. The note with it: read-out: ED50. In a few lines: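 Male albino Carworth Farms No. 1 mice dosed intraperitoneally; screened via the NIH Anticonvulsant Screening Program. Protection scored as blocking of hind limb extension after maximal electroshock. Median effective dose (ED50, mg/kg) obtained in quantitative evaluations of active compounds. Rotorod test gave TD50 for neurological impairment, and PI = TD50/ED50.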

The nature of series [23]: Toxicity in ip dosed albino mouse by rotarod test. The class given is organism-based. As to conditions: in vivo. In outline:
as §6

For series [24], the system named is Mus musculus. The series is described as follows: Anticonvulsant activity in ip dosed albino mouse assessed as inhibition of maximal electroshock-induced seizures after 2 hrs. The class given is functional.
Series [25] concerns Rattus norvegicus. Nature of the series: Anticonvulsant activity in po dosed Sprague-Dawley albino rat assessed as inhibition of maximal electroshock-induced seizures after 1 hr. Format: functional. In a few lines:
as §4

Series [26] has as its system Rattus norvegicus. The series is described as §7. Format: organism-based. As to conditions: in vivo, 1 h. In a few lines:
as §3

Series [27] deals with Rattus norvegicus. Described as §2. Format: organism-based. As to conditions: in vivo.

Activity calls are given as the source filed them. The rule behind the calls is not given here.

With `COC[C@@H](NC(C)=O)C(=O)NCc1ccc(OCc2ccccc2F)cc1`, the ED50 in series [1] stood at 6.7 mg/kg.
As for `CCCC(CCC)C(=O)[O-].[Na+]` [VALPROATE SODIUM], the 50% effective dose (ED50) in series [1] came out at 270 mg/kg. Also, the outcome in [2] and in series [3] was inactive.
As for `COC[C@@H](NC(C)=O)C(=O)NCc1ccccc1` [LACOSAMIDE], the TD50 in [4] is over 500 mg/kg. Further, the outcome in series [2] and in [3] was inactive. In addition, the outcome in series [5] was Active.
In the case of `COC[C@@H](NC(C)=O)C(=O)NCc1ccc(Oc2cccc(F)c2)cc1`, the ED50 in series [1] is 5.5 mg/kg; in [8] it was 10 mg/kg; in series [9], under 10 mg/kg. The “Ratio TD50/ED50” value in [6] is recorded as 4.2. The TD50 in series [7] is over 10 mg/kg.
Turning to `CC(=O)N[C@@H](C(=O)NCc1ccc(OCc2cccc(F)c2)cc1)C(C)(C)C`, in [10], the median effective dose (ED50) is over 300 mg/kg. The TD50 in series [11] is over 300 mg/kg. In series [12], the TD50 at 4 h came out at 300 mg/kg. Besides, the outcome in [2] and in series [3] was inactive.
Regarding `COC[C@@H](NC(C)=O)C(=O)NCc1ccc(COc2cccc(F)c2)cc1`, the ED50 stood at 5.9 mg/kg in [1] and 19 mg/kg in [14]. In [13], this molecule showed a TD50 at […] of 10 mg/kg. The entries for the “Ratio TD50/ED50” value in series [6] and in series [15] were 1.8 and over 21, respectively.
In the case of `CC(=O)N[C@H](C)C(=O)NCc1ccc(OCc2cccc(F)c2)cc1`, the ED50 was under 100 mg/kg in [10], over 30 mg/kg in series [16], 31 mg/kg in series [17] and 21 mg/kg in series [18]. The TD50 in series [11] was over 300 mg/kg; in series [19], over 500 mg/kg. The “Ratio TD50/ED50” value in series [15] was over 16. Besides, the result in series [2] and in series [3] was inactive.
`COC[C@@H](NC(C)=O)C(=O)NCc1ccc(OCc2ccccc2)cc1`: the ED50 in series [1] is 5.8 mg/kg. Also, the “Ratio TD50/ED50” value in series [6] was 3.8; in [15], over 45. This molecule displayed a TD50 at 1 h in [20] of over 250 mg/kg.
As to `COC[C@@H](NC(C)=O)C(=O)NCc1ccc(COCc2cccc(F)c2)cc1`, the ED50 in series [16] was determined as 30 mg/kg. For the same molecule, in series [21], the TD50 at 0.5 h was 30 mg/kg.
In the case of `C[C@@H](NCc1ccc(OCc2cccc(F)c2)cc1)C(N)=O`, the ED50 in [22] stood at 7.2 mg/kg. Moreover, the TD50 in series [23] turned out to be 580 mg/kg. Besides, the “Ratio TD50/ED50” value in [6] is recorded as 88. Moreover, the outcome in series [2] and in series [3] was inactive.
For the molecule `CCC1(c2ccccc2)C(=O)NC(=O)NC1=O`, the result in series [2] and in [3] was inactive.
As to `CC(=O)NCC(=O)NCc1ccc(OCc2cccc(F)c2)cc1`, the ED50 in series [10] is 100 mg/kg; in series [24], 30 mg/kg; in series [25], 31 mg/kg; in series [18] it was 18 mg/kg. In series [12], the TD50 at 4 h was over 300 mg/kg. This molecule gave a TD50 in series [26] of over 500 mg/kg. In addition, in [15], the “Ratio TD50/ED50” value is over 16. The result in series [2] and in series [3] was inactive.
As to `O=C1NC(=O)C(c2ccccc2)(c2ccccc2)N1`, the outcome in series [2] and in series [3] was inactive.
Consider `CC(=O)N[C@@H](C(=O)NCc1ccc(OCc2cccc(F)c2)cc1)C(C)C`, for which the ED50 in series [10] is over 300 mg/kg; in [18] it was over 30 mg/kg. This molecule came in with a TD50 at 4 h in series [12] of over 300 mg/kg. In series [27], this molecule registered a TD50 of over 30 mg/kg. Also, the result in series [2] and in series [3] was inactive.
